# Experimental data as given in ChEMBL document CHEMBL2380219, “Physalin A induces apoptotic cell death and protective autophagy in HT1080 human fibrosarcoma cells” (J Nat Prod, 2013).
# Calls of active or inactive are those of the source. The calls are words filed in the database; no cut-off is given here.
# How the values were obtained:
# HT-1080 [1] = test: Induction of apoptosis in human HT1080 cells expressing beclin 1 siRNA assessed as ICAD downregulation at 10 uM after 24 hrs by Western blotting relative to control; format: functional, cell-based
# How it was run: (§1)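 5 × 10^5 HT1080 cells transfected with beclin 1 or nonspecific siRNA using TranSmarter for 7 h at 37 °C, then kept 24 h in normal medium. Treated with 10 μM for 24 h and lysed. Proteins assessed by Western blot with β-actin normalization and compared with nonspecific-siRNA groups.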
# HT-1080 [2] = test: Induction of apoptosis in human HT1080 cells expressing beclin 1 siRNA assessed as increase in PARP cleavage at 10 uM after 24 hrs by Western blotting relative to control; format: functional, cell-based
# How it was run: (§2)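 Beclin 1 or nonspecific siRNA transfected into HT1080 cells (5 × 10^5 seeded a day earlier; transfection mixture for 7 h at 37 °C, then normal medium, 24 h before harvest). Cells then got 10 μM for 24 h. Adherent plus floating cells lysed in Hepes pH 7.4/Triton buffer at 4 °C for 60 min. Equal protein on 12% SDS-PAGE, nitrocellulose, ECL. Bands normalized to β-actin, n = 3.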
# HT-1080 [3] = test: Induction of apoptosis in human HT1080 cells expressing beclin 1 siRNA assessed as increase in FADD protein expression at 10 uM after 24 hrs by Western blotting analysis relative to control; format: functional, cell-based; how it was run: as §1
# HT-1080 [4] = test: Induction of apoptosis in human HT1080 cells expressing beclin 1 siRNA assessed as reversal of beclin 1 upregulation at 10 uM after 24 hrs by Western blotting analysis relative to control; format: functional, cell-based; how it was run: as §2
# HT-1080 [5] = test: Induction of apoptosis in human HT1080 cells assessed as upregulation of FAS protein expression at 10 uM pretreated with rapamycin for 1 hr prior to compound addition measured after 24 hrs by Western blotting analysis; format: functional, cell-based
# How it was run: (§3)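 HT1080 cells pretreated 1 h with 1 mM 3MA or 1 nM rapamycin, then co-incubated with 10 μM for 24 h. Adherent and floating cells lysed in Hepes pH 7.4/Triton buffer. 12% SDS-PAGE, nitrocellulose, antibodies against Fas, FADD, caspase-8, caspase-3, PARP and ICAD, ECL detection. Densities normalized to β-actin; n = 3.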
# HT-1080 [6] = test: Induction of apoptosis in human HT1080 cells assessed as upregulation of FADD protein expression at 10 uM pretreated with 3MA for 1 hr prior to compound addition measured after 24 hrs by Western blotting analysis; format: functional, cell-based; how it was run: as §3
# HT-1080 [7] = test: Induction of apoptosis in human HT1080 cells assessed as upregulation of FAS protein expression at 10 uM pretreated with 3MA for 1 hr prior to compound addition measured after 24 hrs by Western blotting analysis; format: functional, cell-based; how it was run: as §3
# HT-1080 [8] = test: Induction of autophagy in human HT1080 cells assessed as conversion from LC31to LC32 at 10 uM pretreated with rapamycin for 1 hr prior to compound addition measured after 24 hrs by Western blotting analysis; format: functional, cell-based
# How it was run: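 HT1080 cells pretreated 1 h with 1 mM 3MA or 1 nM rapamycin, then 10 μM added for 24 h. Adherent and floating cells lysed in Hepes pH 7.4/Triton buffer. Equal protein on 12% SDS-PAGE and nitrocellulose, probed for beclin 1 and LC3, ECL detection. Normalized to β-actin, n = 3.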
# HT-1080 [9] = test: Induction of autophagy in human HT1080 cells assessed as increase in autophagy ratio at 10 uM pretreated with rapamycin for 1 hr prior to compound addition measured after 24 hrs by MDC staining-based FACS flow cytometric analysis; format: functional, cell-based
# How it was run: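 HT1080 cells seeded at 3 × 10^5 per flask and grown 24 h. Pretreated 1 h with 1 mM 3MA or 1 nM rapamycin, then 10 μM for 24 h. Collected cells stained with 0.05 mM MDC at 37 °C for 1 h. MDC-positive ratio measured by flow cytometry, n = 3, mean ± SD.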
# HT-1080 [10] = test: Induction of autophagy in human HT1080 cells assessed as increase in autophagolysosomes at 10 uM after 24 hrs by MDC staining-based fluorescence microscopic analysis (reference value: 2.65 +/- 0.12%); format: functional
# How it was run: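 HT1080 cells at 2 × 10^4 per well, cultured 24 h, then given 10 μM for 24 h. Stained with 0.05 mM MDC at 37 °C for 1 h. Autophagolysosomes viewed by fluorescence microscopy at 200×.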
# HT-1080 [11] = test: Induction of apoptosis in human HT1080 cells assessed as change in BCL2 expression at 10 uM after 6 to 24 hrs by Western blotting analysis; format: functional, cell-based
# How it was run: (§4)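 HT1080 cells treated with 10 μM for 6, 12, 18 and 24 h. Adherent and floating cells lysed 60 min at 4 °C in Hepes pH 7.4/1% Triton X-100 buffer with phosphatase and protease inhibitors. Equal protein run on 12% SDS-PAGE, transferred to nitrocellulose, probed with specific antibodies, HRP/ECL detection. Band density normalized to β-actin; n = 3.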
# HT-1080 [12] = test: Induction of apoptosis in human HT1080 cells assessed as change in BAX expression at 10 uM after 6 to 24 hrs by Western blotting analysis; format: functional, cell-based; how it was run: as §4
# HT-1080 [13] = test: Induction of apoptosis in human HT1080 cells assessed as change in cytochrome C expression at 10 uM after 6 to 24 hrs by Western blotting analysis; format: functional, cell-based; how it was run: as §4
# HT-1080 [14] = test: Induction of apoptosis in human HT1080 cells assessed as change in procaspase-9 expression level at 10 uM after 6 to 24 hrs by Western blotting analysis; format: functional, cell-based; how it was run: as §4
# HT-1080 [15] = test: Induction of apoptosis in human HT1080 cells assessed as downregulation of ICAD at 10 uM after 6 to 24 hrs by Western blotting analysis; format: functional, cell-based; how it was run: as §4
# HT-1080 [16] = test: Induction of apoptosis in human HT1080 cells assessed as procaspase-3 cleavage at 10 uM by Western blotting analysis; format: functional, cell-based; details: TDE = time-dependent effect
# HT-1080 [17] = test: Cytotoxicity against human HT1080 cells assessed as growth inhibition at 10 uM pretreated with z-IETD-FMK for 1 hr prior to compound addition measured after 24 hrs by MTT assay; format: functional, cell-based
# How it was run: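 HT1080 seeded 0.8 × 10^4 cells/well. MTT 2 h at 37 °C, formazan in DMSO, A492 read. Inhibition % calculated against untreated and blank wells.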
# HT-1080 [18] = test: Induction of apoptosis in human HT1080 cells assessed as appearance of membrane blebbing at 10 uM after 24 hrs by acridine orange staining-based fluorescence microscopic analysis; format: functional, cell-based
# How it was run: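 HT1080 cells, 2 × 10^4/well, cultured 24 h, then exposed to 10 μM for 24 h. Stained with acridine orange 20 μg/mL for 15 min in the dark and examined by fluorescence microscopy at 200×.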
# MCF7 = test: Cytotoxicity against human MCF7 cells assessed as growth inhibition after 24 hrs by MTT assay; format: functional, cell-based
# How it was run: (§5)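 Seeded 0.8 × 10^4 cells/well, cultured 24 h, then exposed to 0, 10, 20, 40 or 80 μM for 24 h (DMSO <0.05%) in RPMI 1640 or MEM with 10% FBS. Adherent lines rinsed with PBS, given MTT 2 h at 37 °C. Suspension lines (U937, HL60) given MTT 2 h, then centrifuged. Formazan dissolved in DMSO, A492 read. Inhibition % = (control − sample)/(control − blank) × 100.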
# HCT-116 = test: Cytotoxicity against human HCT116 cells assessed as growth inhibition after 24 hrs by MTT assay; format: functional, cell-based; how it was run: as §5
smiles,measurement,setting,value
C=C1C(=O)O[C@@H]2C[C@@]1(C)[C@@H]1C(=O)[C@]3(O)O[C@]14[C@@]2(C)OC(=O)[C@@]4(O)CC[C@H]1[C@H]3[C@H](O)C=C2CC=CC(=O)[C@@]21C [PHYSALIN A],Activity,HT-1080 [1],Active
same,Activity,HT-1080 [2],Active
same,Activity,HT-1080 [3],Active
same,Activity,HT-1080 [4],Active
same,Activity,HT-1080 [5],inactive
same,Activity,HT-1080 [6],Active
same,Activity,HT-1080 [7],Active
same,Activity,HT-1080 [8],Active
same,Activity,HT-1080 [9],Active
same,Activity,HT-1080 [10],26.7%
same,Activity,HT-1080 [11],inactive
same,Activity,HT-1080 [12],inactive
same,Activity,HT-1080 [13],inactive
same,Activity,HT-1080 [14],inactive
same,Activity,HT-1080 [15],Active
same,Activity,HT-1080 [16],tde
same,growth inhibition (GI),HT-1080 [17],Active
same,Activity,HT-1080 [18],Active
same,growth inhibition (GI),MCF7,Dose-dependent effect
same,growth inhibition (GI),HCT-116,Dose-dependent effect
